Converted amounts (≈) assume the structure as drawn. Read-outs that look alike come from different tables or passages of the source.
What was measured:
P. aeruginosa MetRS [1] = target: T1, P. aeruginosa MetRS (Pseudomonas aeruginosa, UniProt Q9HYC7); assay: tRNA aminoacylation assay in SPA format; format: biochemical
T1 sequence (Q9HYC7 1-677): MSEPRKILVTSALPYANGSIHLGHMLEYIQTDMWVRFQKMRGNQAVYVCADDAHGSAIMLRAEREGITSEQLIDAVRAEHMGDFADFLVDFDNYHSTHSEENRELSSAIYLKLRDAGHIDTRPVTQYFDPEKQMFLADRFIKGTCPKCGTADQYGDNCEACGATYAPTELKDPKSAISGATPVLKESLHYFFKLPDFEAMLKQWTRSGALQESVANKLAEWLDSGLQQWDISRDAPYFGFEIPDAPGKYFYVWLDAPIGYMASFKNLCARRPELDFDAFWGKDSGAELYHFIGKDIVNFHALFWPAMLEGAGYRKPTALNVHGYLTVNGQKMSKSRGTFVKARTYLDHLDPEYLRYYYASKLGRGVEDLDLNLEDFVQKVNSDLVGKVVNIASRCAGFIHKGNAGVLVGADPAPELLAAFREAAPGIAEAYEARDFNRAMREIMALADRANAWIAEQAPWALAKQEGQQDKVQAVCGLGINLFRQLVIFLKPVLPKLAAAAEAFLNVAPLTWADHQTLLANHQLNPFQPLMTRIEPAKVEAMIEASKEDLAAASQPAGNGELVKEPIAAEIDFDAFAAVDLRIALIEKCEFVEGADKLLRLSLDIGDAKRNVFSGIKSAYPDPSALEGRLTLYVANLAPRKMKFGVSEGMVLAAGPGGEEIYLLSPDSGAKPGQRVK

E. faecalis (ATCC 29212) = assay: MIC, broth microdilution; format: cell-based, Enterococcus faecalis
H. influenzae = assay: Time-kill study; format: cell-based, Haemophilus influenzae; conditions: 4×MIC
Summary of the method: (§1)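 Time-kill following CLSI document M26-A. Growth media were Haemophilus Test Broth and Trypticase Soy Broth. Cultures with compound were sampled at 0, 2, 4, 6 and 24 h and plated for CFU counts. Controls had no compound but an equal amount of DMSO.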

[2] = test system: P. aeruginosa (hypersensitive); assay: MIC, broth microdilution; format: cell-based, Pseudomonas aeruginosa; conditions: P. aeruginosa hypersensitive strain (ATCC 35151)
Summary of the method: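 Broth microdilution per CLSI guideline M7-A7, read as MIC in μg/ml. Hypersensitive strain ATCC 35151 was a gift. Compound stocks were 10 mM in DMSO. Three separate sets of assays were run. MIC QC and culture purity were checked with antibiotics specific to each strain, using Etest QC ranges.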

P. aeruginosa MetRS [3] = target: T1, P. aeruginosa MetRS; assay: Binding mode; format: biochemical; conditions: for competition with methionine for binding MetRS: 25-300 μM methionine, 2.5 mM ATP; for competition with ATP for binding MetRS: 25-1000 μM ATP, 75 μM methionine
S. aureus = assay: Time-kill study; format: cell-based, Staphylococcus aureus; conditions: 4×MIC
Summary of the method: as §1

[4] = test system: human embryonic kidney 293 cells (HEK-293); assay: MTT cytotoxicity assay; format: cell-based
S. aureus (ATCC 29213) = assay: MIC, broth microdilution; format: cell-based, Staphylococcus aureus
[5] = test system: H. influenzae (ATCC 49766); assay: MIC, broth microdilution; format: cell-based, Haemophilus influenzae
E. coli MetRS = conditions: cited from earlier work
P. aeruginosa MetRS [6] = target: T1, P. aeruginosa MetRS
[7] = substrate: Nc1ncnc2c1ncn2[C@@H]1O[C@H](COP(=O)(O)OP(=O)(O)OP(=O)(O)O)[C@@H](O)[C@H]1O; assay: purified protein, by the assay type; conditions: other: substrate ATP, methionine 2 mM; pH 7.5; 37.0 °C
[8] = substrate: CSCC[C@H](N)C(=O)O; assay: purified protein, by the assay type; conditions: other: substrate methionine, ATP 2 mM; pH 7.5; 37.0 °C

## O=c1cc(-c2cc(O)c(O)c(O)c2)oc2cc(O)cc(O)c12 [hieracin]
P. aeruginosa MetRS [1]
  IC50: 8.3 µM

## CC1(C)C=Cc2c(c3c(c4c(=O)c(-c5ccc(O)c(O)c5)coc24)OC(C)(C)CC3)O1 [Isopomiferin, isopomiferin]
E. faecalis (ATCC 29212)
  MIC: 32 µg/mL (≈ 76.1 µM)
H. influenzae; 0-24 h
  mode of inhibition (time-kill): bacteriostatic
H. influenzae; during 24 h
  decrease of colony forming units compared to the control: 2 to 5 log10 CFU
[2]
  MIC: 16 µg/mL (≈ 38.1 µM)
P. aeruginosa MetRS [3]
  competition with methionine for binding MetRS: not observed to compete
  competition with ATP for binding MetRS: not observed to compete
P. aeruginosa MetRS [3]; listed as BM01C11
  competition with methionine for binding MetRS: did not compete
  competition with ATP for binding MetRS: did not compete
P. aeruginosa MetRS [3]; IC50 constant as ATP or methionine increased
  form of inhibition: non-competitive
S. aureus; 0-24 h
  mode of inhibition (time-kill): bactericidal
S. aureus; first six hours of growth
  CFUs in time-kill: no CFUs were observed
P. aeruginosa MetRS [1]; aminoacylation, 0.1 μM MetRS, compound 200 to 0.4 μM
  IC50: 70 µM
[4]
  CC50 relative to that of staurosporine: 10,000 fold
S. aureus (ATCC 29213)
  MIC: 32 µg/mL (≈ 76.1 µM)
[5]
  MIC: Moderate activity

## CSCC[C@H](N)C(=O)O [Methionine]
E. coli MetRS; E. coli MetRS with methionine
  Km: 21 µM
  kcat: 74 µM
P. aeruginosa MetRS [6]; substrate methionine
  kcat: 37.2 s⁻¹

## Nc1ncnc2c1ncn2[C@@H]1O[C@H](COP(=O)(O)OP(=O)(O)OP(=O)(O)O)[C@@H](O)[C@H]1O [ATP, Adenosine triphosphate]
E. coli MetRS; E. coli MetRS with ATP
  Km: 528 µM
  kcat: 74 µM
P. aeruginosa MetRS [6]; substrate ATP
  kcat: 24.2 s⁻¹

B1: P. aeruginosa MetRS (Pseudomonas aeruginosa PAO1) (protein)
chain: T1 sequence (Q9HYC7 1-677)
[7]
  Km: 515 µM
  kcat: 24.2 s⁻¹
  kcat/Km: 0.05 µM/s
[8]
  Km: 35 µM
  kcat: 37.2 s⁻¹
  kcat/Km: 1.1 µM/s

Source: publication PMC5788008 (Current drug discovery technologies, 2017)
